Laboratory results from ChEMBL document CHEMBL1153606, “Microwave assisted synthesis of new indophenazine 1,3,5-trisubstruted pyrazoline derivatives of benzofuran and their antimicrobial activity” (2009).
In brackets after ≈: the same amount, converted by molar mass. Activity calls are given as the source filed them. The calls are words filed in the database; no cut-off is given here.

Key:
Streptococcus pneumoniae [1] = experiment: Antibacterial activity against multidrug-resistant Streptococcus pneumoniae after 24 hrs by broth microdilution method; type: functional
Method in brief: (§1)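 MIC was determined in Mueller–Hinton broth.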

[2] = system: Salmonella enterica subsp. enterica; experiment: Antibacterial activity against multidrug-resistant Salmonella typhi after 24 hrs by broth microdilution method; type: functional, Salmonella enterica subsp. enterica serovar Typhi; method in brief: as §1
Streptococcus pneumoniae [3] = experiment: Antibacterial activity against multidrug-resistant Streptococcus pneumoniae after 20 hrs by cylinder and well method; type: functional
Method in brief: (§2)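 Agar diffusion assay: organisms grown overnight on 2% agar with 5% sheep blood under 10% CO2. Inocula were diluted in Ringer solution, treated in Todd–Hewitt medium and spread on agar plates. Drug spots were applied, with about 5 × 10^3 CFU/spot. Plates were held at 37 °C for 20 h. Inhibition zones were read in mm against standard drugs and vehicle.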

Streptococcus agalactiae [4] = experiment: Antibacterial activity against multidrug-resistant Streptococcus agalactiae after 24 hrs by broth microdilution method; type: functional; method in brief: as §1
Streptococcus pyogenes [5] = experiment: Antibacterial activity against multidrug-resistant Streptococcus pyogenes after 24 hrs by broth microdilution method; type: functional; method in brief: as §1
Staphylococcus aureus [6] = experiment: Antibacterial activity against multidrug-resistant Staphylococcus aureus after 20 hrs by cylinder and well method; type: functional; method in brief: as §2
Pseudomonas aeruginosa [7] = experiment: Antibacterial activity against multidrug-resistant Pseudomonas aeruginosa after 24 hrs by broth microdilution method; type: functional; method in brief: as §1
Pseudomonas aeruginosa [8] = experiment: Antibacterial activity against multidrug-resistant Pseudomonas aeruginosa after 20 hrs by cylinder and well method; type: functional; method in brief: as §2
Staphylococcus aureus [9] = experiment: Antibacterial activity against multidrug-resistant Staphylococcus aureus after 24 hrs by broth microdilution method; type: functional; method in brief: as §1
Streptococcus pyogenes [10] = experiment: Antibacterial activity against multidrug-resistant Streptococcus pyogenes after 20 hrs by cylinder and well method; type: functional; method in brief: as §2
[11] = system: Salmonella enterica subsp. enterica; experiment: Antibacterial activity against multidrug-resistant Salmonella typhi after 20 hrs by cylinder and well method; type: functional, Salmonella enterica subsp. enterica serovar Typhi; method in brief: as §2
Escherichia coli [12] = experiment: Antibacterial activity against multidrug-resistant Escherichia coli after 20 hrs by cylinder and well method; type: functional; method in brief: as §2
Escherichia coli [13] = experiment: Antibacterial activity against multidrug-resistant Escherichia coli broth after 24 hrs by broth microdilution method; type: functional; method in brief: as §1
Streptococcus agalactiae [14] = experiment: Antibacterial activity against multidrug-resistant Streptococcus agalactiae after 20 hrs by cylinder and well method; type: functional; method in brief: as §2
Candida albicans = experiment: Antifungal activity against Candida albicans after 30 to 72 hrs by agar culture method; type: functional, organism-based
Method in brief: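 Agar well assay on C. albicans: compounds at a range of concentrations in DMF were loaded into 6 mm wells. Plates were incubated at 30 °C for 30–72 h. Inhibition zones were read in mm against standard drugs.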

Structure (SMILES)	MIC (Streptococcus pneumoniae [1]) [µg/mL]	MIC [2] [µg/mL]	inhibition zone (IZ) (Streptococcus pneumoniae [3]) [mm]	MIC (Streptococcus agalactiae [4]) [µg/mL]	MIC (Streptococcus pyogenes [5]) [µg/mL]	inhibition zone (IZ) (Staphylococcus aureus [6]) [mm]	MIC (Pseudomonas aeruginosa [7]) [µg/mL]	inhibition zone (IZ) (Pseudomonas aeruginosa [8]) [mm]	MIC (Staphylococcus aureus [9]) [µg/mL]	inhibition zone (IZ) (Streptococcus pyogenes [10]) [mm]	inhibition zone (IZ) [11] [mm]	inhibition zone (IZ) (Escherichia coli [12]) [mm]	MIC (Escherichia coli [13]) [µg/mL]	inhibition zone (IZ) (Streptococcus agalactiae [14]) [mm]	Activity (Candida albicans)
O=C(Cn1c2ccccc2c2nc3ccccc3nc21)N1N=C(c2cc3ccccc3o2)CC1c1ccccc1 (stereo not drawn)	2 (≈ 3.83 µM)	17 (≈ 32.6 µM)	20	28.5 (≈ 54.6 µM)	28.5 (≈ 54.6 µM)	16	15.5 (≈ 29.7 µM)	11	2.5 (≈ 4.79 µM)	12	8	14	8 (≈ 15.3 µM)	8	inactive
COc1ccc(C2CC(c3cc4ccccc4o3)=NN2C(=O)Cn2c3ccccc3c3nc4ccccc4nc32)cc1 (stereo not drawn)	4.5 (≈ 8.16 µM)	12 (≈ 21.8 µM)	16	19 (≈ 34.4 µM)	23.5 (≈ 42.6 µM)	12	12.5 (≈ 22.7 µM)	13	8 (≈ 14.5 µM)	14	11	17	5 (≈ 9.06 µM)	14	inactive
O=C(Cn1c2ccccc2c2nc3ccccc3nc21)N1N=C(c2cc3ccccc3o2)CC1c1ccccc1Cl (stereo not drawn)	7 (≈ 12.6 µM)	15 (≈ 27 µM)	14	30 (≈ 54 µM)	25 (≈ 45 µM)	11	17.5 (≈ 31.5 µM)	9	10 (≈ 18 µM)	12	9	8	21.5 (≈ 38.7 µM)	10	inactive
O=C(Cn1c2ccccc2c2nc3ccccc3nc21)N1N=C(c2cc3ccccc3o2)CC1c1ccc(Cl)cc1 (stereo not drawn)	5.5 (≈ 9.89 µM)	16 (≈ 28.8 µM)	15	28 (≈ 50.4 µM)	22 (≈ 39.6 µM)	8	16.5 (≈ 29.7 µM)	10	16.5 (≈ 29.7 µM)	14	10	7	22.5 (≈ 40.5 µM)	10	inactive
O=C(Cn1c2ccccc2c2nc3ccccc3nc21)N1N=C(c2cc3ccccc3o2)CC1/C=C/c1ccccc1 (stereo not drawn)	10 (≈ 18.3 µM)	14.5 (≈ 26.5 µM)	12	22.5 (≈ 41.1 µM)	26.5 (≈ 48.4 µM)	14	18.5 (≈ 33.8 µM)	10	4.5 (≈ 8.22 µM)	10	10	8	20.5 (≈ 37.4 µM)	9	inactive
COc1ccc(C2CC(c3cc4ccccc4o3)=NN2C(=O)Cn2c3ccccc3c3nc4ccccc4nc32)c(O)c1 (stereo not drawn)	5 (≈ 8.81 µM)	14.5 (≈ 25.5 µM)	16	28 (≈ 49.3 µM)	26 (≈ 45.8 µM)	13	18.5 (≈ 32.6 µM)	10	9 (≈ 15.9 µM)	14	11	11	13.5 (≈ 23.8 µM)	11	inactive
O=C(Cn1c2ccccc2c2nc3ccccc3nc21)N1N=C(c2cc3ccccc3o2)CC1c1ccco1 (stereo not drawn)	5.6 (≈ 10.9 µM)	16.5 (≈ 32.3 µM)	14	26.5 (≈ 51.8 µM)	30 (≈ 58.6 µM)	10	21 (≈ 41.1 µM)	8	10.5 (≈ 20.5 µM)	8	9	10	15 (≈ 29.3 µM)	10	inactive
CN(C)c1ccc(C2CC(c3cc4ccccc4o3)=NN2C(=O)Cn2c3ccccc3c3nc4ccccc4nc32)cc1 (stereo not drawn)	9 (≈ 15.9 µM)	9.5 (≈ 16.8 µM)	13	36.5 (≈ 64.6 µM)	25.5 (≈ 45.2 µM)	14	14 (≈ 24.8 µM)	11	7 (≈ 12.4 µM)	9	10	10	13.5 (≈ 23.9 µM)	7	inactive
C[C@@H]1CN(c2c(F)c(N)c3c(=O)c(C(=O)O)cn(C4CC4)c3c2F)C[C@H](C)N1 [SPARFLOXACIN]	0.04 (≈ 0.102 µM)	0.5 (≈ 1.27 µM)	34	12 (≈ 30.6 µM)	15 (≈ 38.2 µM)	36	4.6 (≈ 11.7 µM)	33	0.25 (≈ 0.637 µM)	38	34	30	0.26 (≈ 0.663 µM)	38	–
CCn1cc(C(=O)O)c(=O)c2cc(F)c(N3CCNCC3)cc21 [NORFLOXACIN]	0.12 (≈ 0.376 µM)	20.2 (≈ 63.3 µM)	22	22 (≈ 68.9 µM)	2.6 (≈ 8.14 µM)	28	1.8 (≈ 5.64 µM)	28	1.5 (≈ 4.7 µM)	30	24	20	1.3 (≈ 4.07 µM)	32	–
O=C(Cn1c2ccccc2c2nc3ccccc3nc21)N1N=C(c2cc3ccccc3o2)CC1c1ccccc1O (stereo not drawn)	9.5 (≈ 17.7 µM)	8.5 (≈ 15.8 µM)	12	22 (≈ 40.9 µM)	26 (≈ 48.4 µM)	13	3.5 (≈ 6.51 µM)	15	6 (≈ 11.2 µM)	10	13	18	1 (≈ 1.86 µM)	11	inactive
O=C(Cn1c2ccccc2c2nc3ccccc3nc21)N1N=C(c2cc3ccccc3o2)CC1c1ccc(O)cc1 (stereo not drawn)	8.5 (≈ 15.8 µM)	19.5 (≈ 36.3 µM)	12	32.5 (≈ 60.5 µM)	20.5 (≈ 38.1 µM)	14	26 (≈ 48.4 µM)	8	6.5 (≈ 12.1 µM)	15	8	10	14 (≈ 26 µM)	8	inactive
COc1ccccc1C1CC(c2cc3ccccc3o2)=NN1C(=O)Cn1c2ccccc2c2nc3ccccc3nc21 (stereo not drawn)	11.5 (≈ 20.8 µM)	15.5 (≈ 28.1 µM)	10	25 (≈ 45.3 µM)	22.5 (≈ 40.8 µM)	11	14.5 (≈ 26.3 µM)	12	7.5 (≈ 13.6 µM)	15	7	9	16.5 (≈ 29.9 µM)	9	inactive
O=C(Cn1c2ccccc2c2nc3ccccc3nc21)N1N=C(c2cc3ccccc3o2)CC1c1cccc([N+](=O)[O-])c1 (stereo not drawn)	8 (≈ 14.1 µM)	13 (≈ 22.9 µM)	14	26 (≈ 45.9 µM)	28 (≈ 49.4 µM)	9	5.5 (≈ 9.71 µM)	16	12.5 (≈ 22.1 µM)	12	10	13	10.5 (≈ 18.5 µM)	12	inactive
O=C(Cn1c2ccccc2c2nc3ccccc3nc21)N1N=C(c2cc3ccccc3o2)CC1c1ccccc1[N+](=O)[O-] (stereo not drawn)	8.5 (≈ 15 µM)	14.5 (≈ 25.6 µM)	13	22 (≈ 38.8 µM)	24 (≈ 42.4 µM)	12	10.5 (≈ 18.5 µM)	12	9.5 (≈ 16.8 µM)	10	10	16	5.5 (≈ 9.71 µM)	12	inactive
O=C(O)c1ccccc1C1CC(c2cc3ccccc3o2)=NN1C(=O)Cn1c2ccccc2c2nc3ccccc3nc21 (stereo not drawn)	10.5 (≈ 18.6 µM)	15 (≈ 26.5 µM)	12	24 (≈ 42.4 µM)	30.5 (≈ 53.9 µM)	12	6.5 (≈ 11.5 µM)	14	8.5 (≈ 15 µM)	10	8	11	13 (≈ 23 µM)	10	inactive
